Results reported in ChEMBL document CHEMBL1667757, “Efficient and novel one-pot synthesis of antifungal active 1-substituted-8-aryl-3-alkyl/aryl-4H-pyrazolo[4,5-f][1,2,4]triazolo[4,3-b][1,2,4]triazepines using solid support” (2011).

Assays:
Format in all cases: functional
Rhizopus [1] = experiment: Antifungal activity against Rhizopus species at 1000 ug after 24 hrs by paper disc technique; details: for zone of inhibition at 1000 µg/disc: Rhizopus, 24 h, read-out: DIZ
Method in brief: (§1)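 Paper disc diffusion on double-layer potato dextrose agar: 15 mL sterile base topped with 15 mL medium seeded at 40 °C with spores from ten-day cultures; streptomycin added to prevent bacterial growth. Compounds dissolved in DMF at 500 or 1000 µg/mL and applied to 6 mm filter paper discs on chilled seeded plates. Plates incubated at 28 ± 2 °C. Inhibition zone measured from disc centre at 24 h, percent inhibition calculated as (C − T)/C × 100. Fluconazole at same concentrations served as standard.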

Aspergillus niger [2] = experiment: Antifungal activity against Aspergillus niger at 500 ug after 24 hrs by paper disc technique; details: for zone of inhibition at 500 µg/disc: Aspergillus niger, 24 h, read-out: DIZ; method in brief: as §1
Aspergillus flavus [3] = experiment: Antifungal activity against Aspergillus flavus at 1000 ug after 24 hrs by paper disc technique; details: for zone of inhibition at 1000 µg/disc: Aspergillus flavus, 24 h, read-out: DIZ; method in brief: as §1
Penicillium sp. [4] = experiment: Antifungal activity against Penicillium species at 1000 ug after 24 hrs by paper disc technique; details: for zone of inhibition at 1000 µg/disc: Penicillium sp., 24 h, read-out: DIZ; method in brief: as §1
Rhizopus [5] = experiment: Antifungal activity against Rhizopus species at 500 ug after 24 hrs by paper disc technique; details: for zone of inhibition at 500 µg/disc: Rhizopus, 24 h, read-out: DIZ; method in brief: as §1
Penicillium sp. [6] = experiment: Antifungal activity against Penicillium species at 500 ug after 24 hrs by paper disc technique; details: for zone of inhibition at 500 µg/disc: Penicillium sp., 24 h, read-out: DIZ; method in brief: as §1
Aspergillus flavus [7] = experiment: Antifungal activity against Aspergillus flavus at 500 ug after 24 hrs by paper disc technique; details: for zone of inhibition at 500 µg/disc: Aspergillus flavus, 24 h, read-out: DIZ; method in brief: as §1
Aspergillus niger [8] = experiment: Antifungal activity against Aspergillus niger at 1000 ug after 24 hrs by paper disc technique; details: for zone of inhibition at 1000 µg/disc: Aspergillus niger, 24 h, read-out: DIZ; method in brief: as §1

SMILES	Activity (Rhizopus [1]) [%]	zone of inhibition at 1000 µg/disc (Rhizopus [1]) [mm]	Activity (Aspergillus niger [2]) [%]	zone of inhibition at 500 µg/disc (Aspergillus niger [2]) [mm]	percent growth inhibition (Aspergillus flavus [3]) [%]	zone of inhibition at 1000 µg/disc (Aspergillus flavus [3]) [mm]	percent inhibition (Penicillium sp. [4]) [%]	zone of inhibition at 1000 µg/disc (Penicillium sp. [4]) [mm]	Activity (Rhizopus [5]) [%]	zone of inhibition at 500 µg/disc (Rhizopus [5]) [mm]	Activity (Penicillium sp. [6]) [%]	zone of inhibition at 500 µg/disc (Penicillium sp. [6]) [mm]	Activity (Aspergillus flavus [7]) [%]	zone of inhibition at 500 µg/disc (Aspergillus flavus [7]) [mm]	percent inhibition (Aspergillus niger [8]) [%]	zone of inhibition at 1000 µg/disc (Aspergillus niger [8]) [mm]
OC(Cn1cncn1)(Cn1cncn1)c1ccc(F)cc1F [FLUCONAZOLE]	70	42	70	42	70	42	90	54	63.33	38	86.66	52	58.33	35	80	48
O=[N+]([O-])c1ccc(-c2nn(-c3ccccc3)c3c2C=Nc2nnc(-c4ccccc4)n2N3)cc1	66.66	36	51.66	31	36.66	22	15	9	65	39	12.98	7	40	24	33.33	20
C1=Nc2nnc(-c3ccccc3)n2Nc2c1c(-c1ccccc1)nn2-c1ccccc1	65	39	33.33	20	35.36	21	3.33	2	66.66	36	8.33	5	35.36	21	51.66	31
Cc1n[nH]c2c1C=Nc1nnc(-c3ccccc3)n1N2	60.66	40	36.66	22	40	24	13.33	8	53.33	32	10	6	33.33	20	53.33	32
O=[N+]([O-])c1ccc(-c2nn(-c3ccccc3)c3c2C=Nc2nnc(-c4ccc([N+](=O)[O-])cc4)n2N3)cc1	38.33	23	13.33	8	15	9	–	–	30	18	–	–	5	3	25	15
Brc1ccc(-c2nn(-c3ccccc3)c3c2C=Nc2nnc(Cc4ccccc4)n2N3)cc1	40	24	3.33	2	13.33	8	–	–	46.66	28	8.33	5	33.33	20	23.33	14
Clc1ccc(-c2nnc3n2Nc2c(c(-c4ccc(Br)cc4)nn2-c2ccccc2)C=N3)cc1	53.33	32	53.33	32	40	24	13.33	8	60.66	40	15	9	36.66	22	35.36	21
Cc1n[nH]c2c1C=Nc1nnc(-c3ccc(Cl)cc3)n1N2	60.66	40	38.33	23	40	24	15	9	51.66	31	13.33	8	36.66	22	53.33	32
O=[N+]([O-])c1ccc(-c2nnc3n2Nc2c(c(-c4ccc(Br)cc4)nn2-c2ccccc2)C=N3)cc1	35.36	21	23.33	14	13.33	8	8.33	5	40	24	3.33	2	31.33	18	3.33	2
Brc1ccc(-c2nn(-c3ccccc3)c3c2C=Nc2nnc(-c4ccccc4)n2N3)cc1	38	22	3.33	2	11.33	6	13.33	8	42.66	26	8.33	5	31.33	18	21.33	12
O=[N+]([O-])c1ccc(-c2nn(-c3ccccc3)c3c2C=Nc2nnc(Cc4ccccc4)n2N3)cc1	40	24	3.33	2	13.33	8	–	–	46.66	28	–	–	33.33	20	23.33	14
